Experimental findings from ChEMBL document CHEMBL4312035, “Preliminary SAR and biological evaluation of potent HIV-1 protease inhibitors with pyrimidine bases as novel P2 ligands to enhance activity against DRV-resistant HIV-1 variants” (Eur J Med Chem, 2020) are described below.

Molecules are shown by their SMILES.

Series [1] is described as follows: Cytotoxicity against human 293T cells measured after 24 hrs by CCK8 assay. The settings on record: HEK-293T cells. The series is classed as cell-based. In short, it runs like this:
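293T cells plated at 20 000 per well and cultured 24 h before drug addition; exposure 24 h, then CCK-8 added and absorbance read at 450 nm after 2 h at room temperature. Run in triplicate; mean ± 1 SD from three independent experiments.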
Background: Tetrazolium dyes change colour on reduction, which living cells bring about.

The subject of series [2] is Human immunodeficiency virus 1. The experiment in a line: Antiviral activity against darunavir-resistant HIV1 NL4-3 infected in human […] after 48 hrs by luciferase reporter assay. The series is classed as functional, organism-based. To be noted: Human immunodeficiency virus 1, NL4-3, 48 h. In general terms: In a reporter assay the amount or activity of a reporter protein is the signal.

Series [3] has as its system Human immunodeficiency virus 1. Put plainly: Antiviral activity against wild-type HIV1 NL4-3 infected in human SupT1 cells infected with […] after 48 hrs by luciferase reporter assay. The series is classed as functional, organism-based. To be noted: Human immunodeficiency virus 1, NL4-3, 48 h.
Series [4] has as its system Human immunodeficiency virus 1. Put plainly: Antiviral activity against VSV-G pseudotyped HIV1 transfected in human 293T cells co-transfected with NL4-3 HIV1 supernatant infected in human SupT1 cells treated with compound for 48 hrs assessed as inhibition of viral infection at 10 uM after 48 hrs by luciferase assay (reference value: 0 %). The series is classed as functional. The settings on record: Human immunodeficiency virus 1, 48 h.

A further series deals with Protease (Human immunodeficiency virus 1, UniProt Q9YQ12). Put plainly: Inhibition of HIV1 protease expressed in Escherichia coli using Arg-Glu (EDANS)-Ser-Gln-Asn-Tyr-Pro-Ile-Val-Gln-Lys(DABCYL)-Arg as substrate preincubated for 20 to 30 mins followed by substrate addition and measured for 10 mins by FRET assay. In a few lines:
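Recombinant HIV-1 protease, purified from E. coli. Buffer: 0.1 M sodium acetate, 1 M NaCl, 1 mM EDTA, 1 mM DTT, 2% DMSO, 1 mg/mL BSA, pH 4.7. Inhibitor dissolved in DMSO. Excitation 340 nm, emission 490 nm, recorded about 10 min. Run in triplicate; IC50 as mean ± 1 SD from three independent experiments.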

The test system of series [5] is Human immunodeficiency virus 1. The experiment in a line: Antiviral activity against VSV-G pseudotyped HIV1 transfected in human 293T cells co-transfected with NL4-3 HIV1 supernatant infected in human SupT1 cells treated with compound for 48 hrs assessed as inhibition of viral infection at 100 nM after 48 hrs by luciferase assay (reference value: 0 %). The series is classed as functional. The settings on record: Human immunodeficiency virus 1, 48 h.

Series [6] relates to Human immunodeficiency virus 1. The experiment in a line: Ratio of EC50 for antiviral activity against darunavir-resistant HIV1 NL4-3 infected in human SupT1 cells infected with supernatants from virus-infected human TZM-bl cells to EC50 for antiviral activity against wild-type HIV1 NL4-3 infected in human SupT1 cells infected with supernatants from virus-infected human TZM-bl cells. The series is classed as functional.

Sequence of Protease (Q9YQ12 whole entry): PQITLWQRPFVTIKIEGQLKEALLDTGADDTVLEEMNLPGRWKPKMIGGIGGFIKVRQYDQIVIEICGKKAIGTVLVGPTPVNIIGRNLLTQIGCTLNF

By CC50 is commonly meant the concentration at which the toxic effect on the cells reaches its halfway point. Read a high CC50 as better tolerance by the cells. As a reminder, the EC50 is the midpoint of the concentration-response curve. Read a low EC50 as higher potency in that assay. Usually inhibition stands for the percentage by which the read-out fell short of the control. As for `CC(C)CN(C[C@@H](O)[C@H](Cc1ccccc1)NC(=O)O[C@H]1CO[C@H]2OCC[C@H]21)S(=O)(=O)c1ccc(N)cc1`, in series [1], the CC50 at 24 h was over 100 µM. Besides, the EC50 in series [2] amounted to 100 nM; in series [3] it was 6 nM. Besides, the inhibition at 10 µM in series [4] was found to be 83.2%.
The IC50 is the midpoint of a concentration-inhibition curve. High values mean lower potency, low ones higher potency. Consider `CC(C)CN(C[C@@H](O)[C@H](Cc1ccccc1)NC(=O)Cn1cc(F)c(N)nc1=O)S(=O)(=O)c1ccc(N)cc1`, for which the CC50 at 24 h in series [1] was over 100 µM. Moreover, half-maximal inhibition on Protease (IC50) required 105 nM.
In series [1], `CC(C)CN(C[C@@H](O)[C@H](Cc1ccccc1)NC(=O)Cn1cc(F)c(=O)[nH]c1=O)S(=O)(=O)c1ccc(N)cc1` displayed a CC50 at 24 h of 8.8 µM. On Protease, this molecule came in with an IC50 of 16.3 nM. Moreover, the inhibition at 10 µM in series [4] is 63%.
Taken in the same sequence, the figures for `COc1ccc(S(=O)(=O)N(CC(C)C)C[C@@H](O)[C@H](Cc2ccccc2)NC(=O)Cn2cccnc2=O)cc1` were over 100 µM, 10.3 nM and 50.3%.
As to `COc1ccc(S(=O)(=O)N(CC(C)C)C[C@@H](O)[C@H](Cc2ccccc2)NC(=O)Cn2cc(C)c(N)nc2=O)cc1`, in series [1], the CC50 at 24 h was over 100 µM. On Protease, 147 nM corresponded to half-maximal inhibition (IC50).
As for `COc1ccc(S(=O)(=O)N(CC(C)C)C[C@@H](O)[C@H](Cc2ccccc2)NC(=O)Cn2ccc(=O)[nH]c2=O)cc1`, the inhibition at 0.1 µM in series [5] worked out at 68%. The CC50 at 24 h in series [1] is over 100 µM. The IC50 on Protease was 2.53 nM. For the same molecule, the EC50 in series [2] came to 590 nM; in series [3], 270 nM. In addition, the “Ratio EC50” value in series [6] was 2.19. The inhibition at 10 µM in series [4] is 81%.
For `CC(C)CN(C[C@@H](O)[C@H](Cc1ccccc1)NC(=O)Cn1ccc(N)nc1=O)S(=O)(=O)c1ccc(N)cc1`, the CC50 at 24 h in series [1] was over 100 µM. For the same molecule, the IC50 at Protease came out at 153 nM.
Taken in the same sequence, the figures for `Cc1cn(CC(=O)N[C@@H](Cc2ccccc2)[C@H](O)CN(CC(C)C)S(=O)(=O)c2ccc([N+](=O)[O-])cc2)c(=O)nc1N` were over 100 µM and 1190 nM.
Taken in the same sequence, the figures for `CC(C)CN(C[C@@H](O)[C@H](Cc1ccccc1)NC(=O)Cn1cccnc1=O)S(=O)(=O)c1ccc(N)cc1` were over 100 µM and 126 nM.
Take `COc1ccc(S(=O)(=O)N(CC(C)C)C[C@@H](O)[C@H](Cc2ccccc2)NC(=O)Cn2cc(F)c(=O)[nH]c2=O)cc1`: in series [5], the inhibition at 0.1 µM stood at 51%. For the same molecule, the CC50 at 24 h in series [1] was over 100 µM. This molecule registered a half-inhibitory concentration (IC50) at Protease of 1.95 nM. For the same molecule, the EC50 is 2700 nM in series [2] and 1070 nM in series [3]. In addition, the “Ratio EC50” value in series [6] was 2.52. For the same molecule, the inhibition at 10 µM in series [4] came to 83.2%.
Consider `Cc1cn(CC(=O)N[C@@H](Cc2ccccc2)[C@H](O)CN(CC(C)C)S(=O)(=O)c2ccc(N)cc2)c(=O)[nH]c1=O`, for which the CC50 at 24 h in series [1] was over 100 µM. Besides, inhibition against Protease was half-maximal at 19.7 nM (IC50). Besides, the inhibition at 10 µM in series [4] came to 54%.
Take `CC(C)CN(C[C@@H](O)[C@H](Cc1ccccc1)NC(=O)Cn1cc(F)c(N)nc1=O)S(=O)(=O)c1ccc([N+](=O)[O-])cc1`: in series [1], the CC50 at 24 h is over 100 µM. On Protease, this molecule displayed an IC50 of 482 nM.
The molecule `CC(C)CN(C[C@@H](O)[C@H](Cc1ccccc1)NC(=O)Cn1cc(F)c(=O)[nH]c1=O)S(=O)(=O)c1ccc([N+](=O)[O-])cc1` registered a CC50 at 24 h in series [1] of 32.4 µM. At Protease, this molecule gave an IC50 of 27.6 nM. Moreover, the inhibition at 10 µM in series [4] was found to be 32.8%.
In turn, `COc1ccc(S(=O)(=O)N(CC(C)C)C[C@@H](O)[C@H](Cc2ccccc2)NC(=O)Cn2cc(C)c(=O)[nH]c2=O)cc1` showed a CC50 at 24 h in series [1] of over 100 µM. Further, the half-inhibitory concentration (IC50) at Protease came to 2.78 nM. Moreover, the EC50 in series [2] amounted to 2870 nM; in series [3], 2500 nM. Further, the “Ratio EC50” value in series [6] is listed as 1.15. Also, the inhibition at 10 µM in series [4] was determined as 72.7%.
`COc1ccc(S(=O)(=O)N(CC(C)C)C[C@@H](O)[C@H](Cc2ccccc2)NC(=O)Cn2cc(CO)c(=O)[nH]c2=O)cc1` returned a CC50 at 24 h in series [1] of over 100 µM. The IC50 against Protease is 9.07 nM. The inhibition at 10 µM in series [4] was found to be 59.8%.
Molecule `COc1ccc(S(=O)(=O)N(CC(C)C)C[C@@H](O)[C@H](Cc2ccccc2)NC(=O)Cn2cc(F)c(N)nc2=O)cc1` gave a CC50 at 24 h in series [1] of over 100 µM. On Protease, this molecule showed an IC50 of 36 nM.
Taken in the same sequence, the figures for `Cc1cn(CC(=O)N[C@@H](Cc2ccccc2)[C@H](O)CN(CC(C)C)S(=O)(=O)c2ccc(N)cc2)c(=O)nc1N` were over 100 µM and 375 nM.
Taken in the same sequence, the figures for `Cc1cn(CC(=O)N[C@@H](Cc2ccccc2)[C@H](O)CN(CC(C)C)S(=O)(=O)c2ccc([N+](=O)[O-])cc2)c(=O)[nH]c1=O` were over 100 µM and 44.3 nM.
For the molecule `CC(C)CN(C[C@@H](O)[C@H](Cc1ccccc1)NC(=O)Cn1ccc(=O)[nH]c1=O)S(=O)(=O)c1ccc([N+](=O)[O-])cc1`, in series [1], the CC50 at 24 h is over 100 µM. Also, half-maximal inhibition on Protease (IC50) was put at 20.1 nM. Moreover, the inhibition at 10 µM in series [4] was 51%.
In series [1], `CC(C)CN(C[C@@H](O)[C@H](Cc1ccccc1)NC(=O)Cn1cc(CO)c(=O)[nH]c1=O)S(=O)(=O)c1ccc(N)cc1` displayed a CC50 at 24 h of over 100 µM. The molecule also displayed an IC50 against Protease of 241 nM.
Taken in the same sequence, the figures for `CC(C)CN(C[C@@H](O)[C@H](Cc1ccccc1)NC(=O)Cn1cccnc1=O)S(=O)(=O)c1ccc([N+](=O)[O-])cc1` were over 100 µM and 245 nM.
On to `CC(C)CN(C[C@@H](O)[C@H](Cc1ccccc1)NC(=O)Cn1ccc(=O)[nH]c1=O)S(=O)(=O)c1ccc(N)cc1`, for which, in series [1], the CC50 at 24 h was over 100 µM. Besides, the IC50 on Protease came to 20.1 nM. Besides, the inhibition at 10 µM in series [4] came to 48.4%.
On to `CC(C)CN(C[C@@H](O)[C@H](Cc1ccccc1)NC(=O)Cn1cc(CO)c(=O)[nH]c1=O)S(=O)(=O)c1ccc([N+](=O)[O-])cc1`, for which, in series [1], the CC50 at 24 h was over 100 µM. The IC50 at Protease was found to be 405 nM.
Take `COc1ccc(S(=O)(=O)N(CC(C)C)C[C@@H](O)[C@H](Cc2ccccc2)NC(=O)Cn2ccc(N)nc2=O)cc1`: the CC50 at 24 h in series [1] was over 100 µM. This molecule displayed an IC50 at Protease of 9.04 nM. Further, the inhibition at 10 µM in series [4] was found to be 33.2%.
In series [1], `CC(C)CN(C[C@@H](O)[C@H](Cc1ccccc1)NC(=O)Cn1ccc(N)nc1=O)S(=O)(=O)c1ccc([N+](=O)[O-])cc1` returned a CC50 at 24 h of over 100 µM. Also, half-maximal inhibition on Protease (IC50) required 411 nM.
For `Cc1ccnc2c1NC(=O)c1cccnc1N2C1CC1` [NEVIRAPINE], in series [5], the inhibition at 0.1 µM was 76 to 77%.
